According to ChEMBL document CHEMBL3580635, “9-Hydroxycanthin-6-one, a β-Carboline Alkaloid from Eurycoma longifolia, Is the First Wnt Signal Inhibitor through Activation of Glycogen Synthase Kinase 3β without Depending on Casein Kinase 1α” (J Nat Prod, 2015):
Calls of active or inactive are those of the source. The calls are words filed in the database; no cut-off is given here.

Experiments:
HEK293 [1] = assay: Cytotoxicity against HEK293 cells assessed as cell viability after 24 hrs by fluorescence assay; type: cell-based; details: Homo sapiens, HEK293, 24 h
[2] = Cytotoxicity against Wnt-dependent human DLD1 cells assessed as cell viability after 24 hrs by fluorescence assay; type: functional, cell-based; details: DLD-1, 24 h
SW480 [3] = assay: Cytotoxicity against Wnt-dependent human SW480 cells assessed as cell viability after 24 hrs by fluorescence assay; details: SW480, 24 h
HCT-116 = assay: Cytotoxicity against Wnt-dependent human HCT116 cells assessed as cell viability after 24 hrs by fluorescence assay; type: functional, cell-based; details: HCT-116, 24 h
HEK-293T = assay: Cytotoxicity against HEK293T cells assessed as cell viability after 24 hrs by fluorescence assay; type: cell-based; details: Homo sapiens
[4] = molecular target: T1, Glycogen synthase kinase-3 beta (Homo sapiens, UniProt P49841); assay: Activation of GSK-3beta in HEK293 cells assessed as suppression of TCF/beta-catenin transcriptional activity after 24 hrs by SuperTOPFlash reporter gene assay; type: cell-based
In short: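 STF/293 cells (293 cells stably carrying SuperTOPFlash, seven LEF/TCF sites) seeded 3 × 10^4/well; 24 h later given compound plus LiCl (final 15 mM) for 24 h. Cells lysed and firefly luciferase read, compared with no-compound control. DMSO final below 0.1%. At least triplicate; mean ± SE, n = 3.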

HEK293 [5] = assay: Cytotoxicity against HEK293 cells transfected with SuperTOPFlash reporter gene assessed as cell viability at 10 to 40 uM after 24 hrs by fluorescence assay; type: cell-based; details: human, hek293, 24 h
In short: (§1)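 STF/293 cells seeded 3 × 10^4/well, grown 24 h, then exposed 24 h to compound diluted in medium (DMSO final below 0.1%). Cells washed, then given fluorescein diacetate 10 μg/mL in PBS for 1 h at 37 °C. Fluorescence read at ex 485/em 538 nm. Mean ± SE, n = 3.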

RKO = assay: Cytotoxicity against Wnt-independent human RKO cells assessed as cell viability after 24 hrs by fluorescence assay; type: functional, cell-based
Danio rerio [6] = organism: Danio rerio; assay: Activation of GSK-3beta in zebrafish embryo assessed as suppression of mitf gene expression in neural crest cells at 300 uM measured 24 hrs post fertilization by in situ hybridization method in presence of MO, p53 MO; type: cell-based
SW480 [7] = assay: Effect on CK1alpha expression in human SW480 cells at 10 to 30 uM after 24 hrs by Western blot analysis; type: functional, cell-based
In short: (§2)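 SW480 cells, 1 × 10^6 per 90 mm dish, treated 24 h after seeding for 24 h. Whole-cell lysates made in Triton/deoxycholate buffer with phosphatase and protease inhibitors; cytosolic and nuclear fractions prepared by NE-PER. Proteins run on 10% SDS-PAGE, blotted to PVDF, probed, detected by ECL. Bands normalized to β-actin or histone H1.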

Danio rerio [8] = organism: Danio rerio; assay: Activation of GSK-3beta in zebrafish embryo assessed as suppression of zic2a gene expression in midbrain tectum at 300 uM measured 4 to 24 hrs post fertilization by in situ hybridization method in presence of MO, p53 MO; type: tissue-based
HEK293 [9] = assay: Cytotoxicity against HEK293 cells transfected with SuperTOPFlash reporter gene assessed as cell viability at 5 to 20 uM after 24 hrs by fluorescence assay; type: cell-based; details: human, hek293, 24 h; in short: as §1
[10] = molecular target: T1, Glycogen synthase kinase-3 beta; assay: Activation of GSK-3beta in human SW480 cells assessed as increase in phosphorylation of beta-catenin at Ser37 at 30 uM after 24 hrs by Western blot analysis in presence of CK1alpha siRNA; type: cell-based
In short: (§3)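 SW480 cells, 5 × 10^4/well, grown 24 h, then transfected for 6 h with control or CK1α siRNA (10 pmol, Lipofectamine 2000). Compound then added in DMEM/10% FBS for 24 h. Whole-cell lysates Western blotted, normalized to β-actin.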
Target sequence in this assay (P49841 whole entry, looked up): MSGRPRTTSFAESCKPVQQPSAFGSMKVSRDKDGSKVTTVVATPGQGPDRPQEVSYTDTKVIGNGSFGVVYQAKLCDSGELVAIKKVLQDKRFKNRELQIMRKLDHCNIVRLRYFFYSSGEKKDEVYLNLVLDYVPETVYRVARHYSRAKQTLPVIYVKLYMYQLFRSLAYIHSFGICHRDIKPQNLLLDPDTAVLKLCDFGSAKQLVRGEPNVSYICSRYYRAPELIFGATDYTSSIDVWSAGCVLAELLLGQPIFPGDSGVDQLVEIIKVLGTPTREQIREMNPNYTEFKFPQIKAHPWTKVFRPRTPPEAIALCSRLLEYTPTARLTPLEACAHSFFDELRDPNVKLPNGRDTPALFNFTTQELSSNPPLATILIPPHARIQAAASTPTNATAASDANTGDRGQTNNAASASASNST

Danio rerio [11] = organism: Danio rerio; assay: Activation of GSK-3beta in zebrafish embryo assessed as reduction of pigment cells on tail at 300 uM measured 4 to 30 hrs post fertilization
[12] = molecular target: T1, Glycogen synthase kinase-3 beta; assay: Activation of GSK-3beta in human SW480 cells assessed as increase in phosphorylation of beta-catenin at Thr41 at 30 uM after 24 hrs by Western blot analysis in presence of control siRNA; type: cell-based
In short: (§4)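 SW480 cells, 1 × 10^5/well, grown 24 h, then transfected for 3 h with control or GSK3β siRNA (10 pmol, Lipofectamine 2000). Compound then added in DMEM/10% FBS for 24 h. Whole-cell lysates Western blotted, normalized to β-actin.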
Target sequence in this assay (P49841 whole entry, looked up): as above

[13] = molecular target: T1, Glycogen synthase kinase-3 beta; assay: Activation of GSK-3beta in human SW480 cells assessed as increase in phosphorylation of beta-catenin at Ser33 at 30 uM after 24 hrs by Western blot analysis in presence of CK1alpha siRNA; type: cell-based; in short: as §3
Target sequence in this assay (P49841 whole entry, looked up): as above

[14] = molecular target: T1, Glycogen synthase kinase-3 beta; assay: Activation of GSK-3beta in human SW480 cells assessed as increase in phosphorylation of beta-catenin at Ser37 at 30 uM after 24 hrs by Western blot analysis in presence of control siRNA; type: cell-based; in short: as §4
Target sequence in this assay (P49841 whole entry, looked up): as above

[15] = molecular target: T1, Glycogen synthase kinase-3 beta; assay: Activation of GSK-3beta in human SW480 cells assessed as downregulation of beta-catenin expression in nuclear fraction at 10 to 30 uM after 24 hrs by Western blot analysis; type: cell-based; in short: as §2
Target sequence in this assay (P49841 whole entry, looked up): as above

Danio rerio [16] = organism: Danio rerio; assay: Activation of GSK-3beta in zebrafish embryo assessed as reduction of BIO-induced eyeless phenotype appearance at 100 uM measured 4 to 30 hrs post fertilization; set-up: scale not given: the % may be the effect or the level left
In short: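 Zebrafish embryos exposed 4–30 hpf at 28.5 °C in E3 medium to BIO (0.5 μM) alone or BIO plus compound (100 μM), then examined under a stereomicroscope.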

[17] = molecular target: T1, Glycogen synthase kinase-3 beta; assay: Activation of GSK-3beta in human SW480 cells assessed as increase in phosphorylation of beta-catenin at Ser33 at 30 uM after 24 hrs by Western blot analysis in presence of control siRNA; type: cell-based; in short: as §4
Target sequence in this assay (P49841 whole entry, looked up): as above

[18] = molecular target: T1, Glycogen synthase kinase-3 beta; assay: Activation of GSK-3beta in human SW480 cells assessed as increase in phosphorylation of beta-catenin at Ser33 at 30 uM after 24 hrs by Western blot analysis in presence of GSK-3beta siRNA; type: cell-based; in short: as §4
[19] = molecular target: T1, Glycogen synthase kinase-3 beta; assay: Activation of GSK-3beta in human SW480 cells assessed as increase in phosphorylation of beta-catenin at Thr41 at 10 to 30 uM after 24 hrs by Western blot analysis; type: cell-based; in short: as §2
[20] = molecular target: T1, Glycogen synthase kinase-3 beta; assay: Activation of GSK-3beta in human SW480 cells assessed as downregulation of beta-catenin expression in cytosolic fraction at 10 to 30 uM after 24 hrs by Western blot analysis; type: cell-based; in short: as §2
[21] = molecular target: T1, Glycogen synthase kinase-3 beta; assay: Inhibition of GSK-3beta phosphorylation at Ser9 in human SW480 cells at 30 uM after 24 hrs by Western blot analysis in presence of CK1alpha siRNA; type: cell-based; in short: as §3
[22] = molecular target: T1, Glycogen synthase kinase-3 beta; assay: Activation of GSK-3beta in human SW480 cells assessed as increase in phosphorylation of beta-catenin at Ser37 at 30 uM after 24 hrs by Western blot analysis in presence of GSK-3beta siRNA; type: cell-based; in short: as §4
Danio rerio [23] = organism: Danio rerio; assay: Induction of apoptosis in zebrafish embryo at 300 uM measured 10 to 24 hrs post fertilization by TUNEL assay in presence of MO, p53 MO; type: organism-based; details: in vivo
In short: (§5)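 TOPdGFP transgenic zebrafish embryos injected at the one- or two-cell stage with 5 ng control or p53 morpholino. Exposed 10–24 hpf at 28.5 °C in E3 medium containing 300 μM compound. TOPdGFP in the midbrain tectum imaged by fluorescence microscopy; apoptotic cells detected by TUNEL kit.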

[24] = molecular target: Casein kinase I isoform alpha (Homo sapiens) (UniProt P48729); assay: Effect on CK1alpha in human SW480 cells assessed as change in phosphorylation of beta-catenin at Ser45 at 10 to 30 uM after 24 hrs by Western blot analysis; type: cell-based; in short: as §2
Casein kinase I isoform alpha (Homo sapiens), sequence (P48729 2-337 limits assumed): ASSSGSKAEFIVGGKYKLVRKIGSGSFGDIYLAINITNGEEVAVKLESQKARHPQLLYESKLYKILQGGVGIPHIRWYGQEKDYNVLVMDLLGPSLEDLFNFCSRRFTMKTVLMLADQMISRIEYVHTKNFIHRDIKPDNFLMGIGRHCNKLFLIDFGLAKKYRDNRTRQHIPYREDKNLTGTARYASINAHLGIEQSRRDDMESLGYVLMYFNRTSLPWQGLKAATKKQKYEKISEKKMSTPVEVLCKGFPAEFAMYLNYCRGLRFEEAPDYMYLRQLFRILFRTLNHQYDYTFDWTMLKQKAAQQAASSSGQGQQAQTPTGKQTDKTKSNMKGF

[25] = molecular target: T1, Glycogen synthase kinase-3 beta; assay: Activation of GSK-3beta in human SW480 cells assessed as increase in phosphorylation of beta-catenin at Thr41 at 30 uM after 24 hrs by Western blot analysis in presence of CK1alpha siRNA; type: cell-based; in short: as §3
[26] = molecular target: T1, Glycogen synthase kinase-3 beta; assay: Activation of GSK-3beta in human SW480 cells assessed as increase in phosphorylation of beta-catenin at Ser33 at 10 to 30 uM after 24 hrs by Western blot analysis; type: cell-based; in short: as §2
[27] = molecular target: T1, Glycogen synthase kinase-3 beta; assay: Activation of GSK-3beta in human SW480 cells assessed as increase in phosphorylation of beta-catenin at Thr41 at 30 uM after 24 hrs by Western blot analysis in presence of GSK-3beta siRNA; type: cell-based; in short: as §4
[28] = molecular target: T1, Glycogen synthase kinase-3 beta; assay: Activation of GSK-3beta in human SW480 cells assessed as increase in phosphorylation of beta-catenin at Ser37 at 10 to 30 uM after 24 hrs by Western blot analysis; type: cell-based; in short: as §2
[29] = molecular target: T1, Glycogen synthase kinase-3 beta; assay: Inhibition of GSK-3beta phosphorylation at Ser9 in human SW480 cells at 30 uM after 24 hrs by Western blot analysis in presence of control and GSK-3beta siRNA; type: cell-based; in short: as §4
[30] = Activation of GSK-3beta in zebrafish embryo assessed as suppression of Wnt/beta-catenin signaling pathway at 300 uM measured 10 to 24 hrs post fertilization by TOPdGFP reporter gene-based fluorescence microscopic analysis in presence of MO, p53 MO; details: Danio rerio; in short: as §5
SW480 [31] = assay: Effect on GSK-3beta expression in human SW480 cells at 10 to 30 uM after 24 hrs by Western blot analysis; type: functional, cell-based; in short: as §2
HEK293 [32] = assay: Cytotoxicity against HEK293 cells transfected with SuperTOPFlash reporter gene assessed as cell viability at 2.5 to 10 uM after 24 hrs by fluorescence assay; type: cell-based; details: human, hek293, 24 h; in short: as §1

In the case of O=c1ccc2nccc3c4ccc(O[C@@H]5O[C@H](CO)[C@@H](O)[C@H](O)[C@H]5O)cc4n1c23, the IC50 (HEK293 [1]) is reported as 36.7 µM, the IC50 [2] is reported as > 40 µM and the IC50 (SW480 [3]) is reported as > 40 µM. For the same compound, the IC50 (HCT-116) was > 40 µM, the IC50 (HEK-293T) was > 40 µM and the Activity [4] was “Dose-dependent effect”. The IC50 [4] was 11.6 µM, the Activity (HEK293 [5]) was “Non-toxic” and the IC50 (RKO) was > 40 µM.
With O=c1ccc2nccc3c4ccc(O)cc4n1c23 the Activity (Danio rerio [6]) was “Active”, the Activity (SW480 [7]) was “inactive” and the Activity (Danio rerio [8]) was “Active”. For the same compound, the Activity (HEK293 [9]) was “Non-toxic”, the Activity [10] was “Active” and the Activity (Danio rerio [11]) was “Active”. For the same compound, the IC50 (HEK293 [1]) was 36.7 µM, the Activity [12] was “Active” and the Activity [13] was “Active”. For the same compound, the Activity [14] was “Active”, the Activity [15] was “Active” and the Activity (Danio rerio [16]) was 46%. For the same compound, the Activity [17] was “Active”, the Activity [18] was “inactive” and the Activity [19] was “Active”. For the same compound, the Activity [20] was “Active”, the IC50 [2] was > 40 µM and the inhibition [21] was “Active”. The Activity [22] was “inactive”, the IC50 (SW480 [3]) was 17.4 µM and the Activity (Danio rerio [23]) was “Non-toxic”. The Activity [24] was “inactive”, the IC50 (HCT-116) was 30 µM and the IC50 (HEK-293T) was > 40 µM. The Activity [25] was “Active”, the Activity [26] was “Active” and the Activity [4] was “Dose-dependent effect”. For the same compound, the IC50 [4] was 6.8 µM, the Activity [27] was “inactive” and the Activity [28] was “Active”. For the same compound, the inhibition [29] was “Active”, the Activity [30] was “Active” and the Activity (SW480 [31]) was “inactive”. The IC50 (RKO) was > 40 µM.
CC(=O)O[C@@H]1C[C@H]2C(C)(C)C(=O)C=C[C@]2(C)[C@H]2CC[C@]3(C)C(=CC[C@H]3[C@H]3COC(=O)C3)[C@@]21C gave an IC50 (HEK293 [1]) of 31.2 µM, an IC50 [2] of 31.7 µM and an IC50 (SW480 [3]) of 11.2 µM. The IC50 (HCT-116) was 24.4 µM, the IC50 (HEK-293T) was > 40 µM and the Activity [4] was “Dose-dependent effect”. The IC50 [4] was 3 µM, the Activity (HEK293 [32]) was “Non-toxic” and the IC50 (RKO) was 26.4 µM.
